Test results: ChEMBL document CHEMBL4354811, “Discovery of Novel Aryl Carboxamide Derivatives as Hypoxia-Inducible Factor 1α Signaling Inhibitors with Potent Activities of Anticancer Metastasis” (J Med Chem, 2019)
Active and inactive are the calls of the source.

How the values were obtained:
[1] = molecular target: Hypoxia-inducible factor 1-alpha (Homo sapiens) (UniProt Q16665); test: Inhibition of HIF1alpha transcriptional activity in hypoxia-induced human HCCLM3 cells co-transfected with luciferase reporter plasmid containing five copies of HREs and pRL-SV40 plasmid encoding Renilla luciferase at 10 uM incubated with compound under normoxia for 1 hr followed by hypoxia induction and measured after 24 hrs by HRE-dependent dual luciferase reporter gene assay relative to control
Hypoxia-inducible factor 1-alpha (Homo sapiens), sequence (Q16665 whole entry, looked up): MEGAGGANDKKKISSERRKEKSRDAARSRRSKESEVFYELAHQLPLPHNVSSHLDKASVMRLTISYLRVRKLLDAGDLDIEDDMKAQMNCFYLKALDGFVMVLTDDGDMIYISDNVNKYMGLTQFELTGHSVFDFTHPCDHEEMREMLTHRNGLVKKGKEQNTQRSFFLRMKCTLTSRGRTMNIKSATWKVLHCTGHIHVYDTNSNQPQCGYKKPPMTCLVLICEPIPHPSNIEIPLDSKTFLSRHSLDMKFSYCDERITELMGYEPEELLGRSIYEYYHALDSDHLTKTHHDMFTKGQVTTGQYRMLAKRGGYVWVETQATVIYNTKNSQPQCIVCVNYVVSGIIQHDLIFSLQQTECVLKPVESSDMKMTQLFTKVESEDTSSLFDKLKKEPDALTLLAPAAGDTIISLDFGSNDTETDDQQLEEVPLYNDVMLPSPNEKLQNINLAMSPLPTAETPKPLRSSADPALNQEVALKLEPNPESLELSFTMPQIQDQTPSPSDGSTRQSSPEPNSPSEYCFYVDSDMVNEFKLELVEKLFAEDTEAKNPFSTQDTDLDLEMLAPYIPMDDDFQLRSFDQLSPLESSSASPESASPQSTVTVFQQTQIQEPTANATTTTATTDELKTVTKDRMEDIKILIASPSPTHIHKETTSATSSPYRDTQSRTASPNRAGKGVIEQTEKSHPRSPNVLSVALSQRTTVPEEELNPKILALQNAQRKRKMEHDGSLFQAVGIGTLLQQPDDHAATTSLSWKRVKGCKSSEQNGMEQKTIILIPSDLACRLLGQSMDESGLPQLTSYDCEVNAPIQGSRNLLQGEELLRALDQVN
Method in brief: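 LM3 cells co-transfected with firefly luciferase reporter carrying five HRE copies plus pRL-SV40 Renilla plasmid; after transfection treated and kept under hypoxia; firefly luminescence normalized to Renilla. Single-point inhibition rate at 10 μM; IC50 for selected compounds.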

[2] = molecular target: Hypoxia-inducible factor 1-alpha (Homo sapiens) (UniProt Q16665); test: (§1) Potency index, ratio of IC50 for 2-Methyl-N-phenethylthiazole-4-carboxamide to IC50 for test compound for inhibition of HIF1alpha transcriptional activity in hypoxia-induced human HCCLM3 cells incubated with compound under normoxia for 1 hr followed by hypoxia induction and measured after 24 hrs by HRE-dependent dual luciferase reporter gene assay
HCCLM3 = test: Inhibition of HIF1alpha accumulation in hypoxia-induced human HCCLM3 cells at 10 uM incubated with compound under normoxia for 1 hr followed by hypoxia induction and measured after 24 hrs by Western blot analysis; format: functional, cell-based
Method in brief: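 LM3 cells treated at 10 μM under hypoxia; HIF-1α protein by western blot, LW6 as reference.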

[3] = molecular target: Hypoxia-inducible factor 1-alpha (Homo sapiens) (UniProt Q16665); test: as §1, with “LW6” for “2-Methyl-N-phenethylthiazole-4-carboxamide”
[4] = Cytotoxicity against human HCCLM3 cells assessed as reduction in cell viability incubated for 48 hrs by MTT assay; format: cell-based
MDA-MB-231 [5] = test: Inhibition of HIF1alpha accumulation in hypoxia-induced human MDA-MB-231 cells incubated with compound under normoxia for 1 hr followed by hypoxia induction and measured after 24 hrs by Western blot analysis; format: functional, cell-based
Method in brief: (§2)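 MDA-MB-231, SKOV3 and HeLa cells exposed to hypoxia with compound at a range of concentrations; HIF-1α accumulation assessed by western blot.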

SK-OV-3 = test: Inhibition of HIF1alpha accumulation in hypoxia-induced human SKOV3 cells incubated with compound under normoxia for 1 hr followed by hypoxia induction and measured after 24 hrs by Western blot analysis; format: functional, cell-based; method in brief: as §2
HeLa = test: Inhibition of HIF1alpha accumulation in hypoxia-induced human HeLa cells incubated with compound under normoxia for 1 hr followed by hypoxia induction and measured after 24 hrs by Western blot analysis; format: functional, cell-based; method in brief: as §2
HUVEC [6] = test: Antiangiogenic activity in HUVEC assessed as reduction in VEGF mRNA expression incubated with compound under normoxia for 1 hr followed by hypoxia induction and measured after 24 hrs by real time-PCR analysis; format: functional, cell-based; settings: Homo sapiens
Method in brief: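 HUVECs treated with 0.5 or 1 μM; VEGF mRNA by real-time PCR, normalized to GAPDH, compared with normoxia and untreated hypoxic controls; means ± SD of three independent experiments.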

HUVEC [7] = test: Antiangiogenic activity in HUVEC assessed as suppression of capillary-like tubule formation at 2 to 5 uM incubated under hypoxia for 12 hrs by inverted microscopic method; format: functional, cell-based; settings: Homo sapiens
Method in brief: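 HUVECs seeded on matrigel-precoated wells under hypoxia, treated at 2 or 5 μM; capillary-like tubule branches photographed; representative of three independent experiments.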

HUVEC [8] = test: Antiangiogenic activity in HUVEC assessed as disruption in capillary-like tubule formation at 5 uM incubated under hypoxia for 12 hrs by inverted microscopic method; format: functional, Homo sapiens
Method in brief: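 HUVECs on matrigel-precoated wells, incubated under hypoxia with 5 μM compound; tubule branches photographed; three independent experiments.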

Danio rerio = species: Danio rerio; test: Antiangiogenic activity in […]/EGFP transgenic zebrafish embryo assessed as destruction of subintestinal vessel at 0.5 to 1 uM incubated for 24 hrs by confocal microscopic method; format: functional, organism-based
Method in brief: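 Transgenic zebrafish with GFP-labeled vascular endothelium; embryos selected, […], exposed 24 h to 0.5 or 1 μM (DMSO vehicle, n = 10; apatinib 0.5 μM reference); SIVs imaged by confocal microscopy and counted per field; means ± SD, three independent experiments.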

MDA-MB-231 [9] = test: Inhibition of cell migration in human MDA-MB-231 cells incubated with compound under normoxia for 1 hr followed by hypoxia induction and measured after 24 hrs by wound healing assay based inverted microscopic method; format: functional
Method in brief: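 Wound-healing: monolayer of MDA-MB-231 scratched, treated 2, 5, 10 μM or DMSO under normoxia 1 h then hypoxia 24 h; wound closure imaged; three independent experiments.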

MDA-MB-231 [10] = test: Inhibition of cell invasion in human MDA-MB-231 cells incubated with compound under normoxia for 1 hr followed by hypoxia induction and measured after 24 hrs by transwell assay/crystal violet staining based inverted microscopic method; format: functional
Method in brief: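 Transwell with MDA-MB-231 cells in upper chamber on matrigel-precoated inserts; 2, 5, 10 μM under normoxia 1 h then hypoxia 24 h; invaded cells stained with crystal violet and counted; three experiments, means ± SD.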

MDA-MB-231 [11] = test: Induction of E-cadherin protein expression in human MDA-MB-231 cells incubated with compound under normoxia for 1 hr followed by hypoxia induction and measured after 24 hrs by Western blot analysis; format: functional, cell-based
Method in brief: (§3)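 MDA-MB-231 cells given 2, 5 or 10 μM under normoxia 1 h, then hypoxia 24 h; E-cadherin, vimentin, MMP-2, MMP-9 by western blot, GAPDH loading control; three independent experiments.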

MDA-MB-231 [12] = test: Inhibition of vimentin protein expression in human MDA-MB-231 cells incubated with compound under normoxia for 1 hr followed by hypoxia induction and measured after 24 hrs by Western blot analysis; format: functional, cell-based; method in brief: as §3
MDA-MB-231 [13] = test: Downregulation of MMP2 protein expression in human MDA-MB-231 cells incubated with compound under normoxia for 1 hr followed by hypoxia induction and measured after 24 hrs by Western blot analysis; format: functional, cell-based; method in brief: as §3
MDA-MB-231 [14] = test: Downregulation of MMP9 protein expression in human MDA-MB-231 cells incubated with compound under normoxia for 1 hr followed by hypoxia induction and measured after 24 hrs by Western blot analysis; format: functional, cell-based; method in brief: as §3
MDA-MB-231 [15] = test: (§4) Antimetastatic activity against human MDA-MB-231 cells stable expressing luciferase xenografted in ip dosed BALB/c nude mouse assessed as reduction in lung colonization of tumor cells administered every 2 days for 3 weeks starting at 24 hrs post-trensfection and measured at 24 hrs after final dose by bioluminescent imaging assay; format: functional, organism-based
Method in brief: (§5)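 Luciferase-expressing MDA-MB-231 cells injected into tail vein of BALB/c nude mice; i.p. vehicle or 15 and 30 mg/kg starting 24 h later, every 2 days for 20 days; bioluminescence imaged 24 h after last dose; lungs examined by H&E histology; n = 4 per group, mean ± SD.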

MDA-MB-231 [16] = test: as §4, with “final doses” for “final dose”, “by H and E staining method” for “by bioluminescent imaging assay”; format: functional, organism-based; method in brief: as §5
[17] = Toxicity in BALB/c nude mouse xenografted with human MDA-MB-231 cells stable expressing luciferase assessed as change in body weight at 15 to 30 mg/kg, ip administered every 2 days for 3 weeks starting at 24 hrs post-trensfection; format: organism-based; settings: in vivo
Method in brief: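 Tail-vein luciferase MDA-MB-231 lung-metastasis model in BALB/c nude mice; 15 or 30 mg/kg i.p. every 2 days for 20 days from 24 h post-injection; body weight recorded at study end.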

[18] = molecular target: Hypoxia-inducible factor 1-alpha (Homo sapiens) (UniProt Q16665); test: Induction of HIF1alpha (unknown origin) degradation
HUVEC [19] = test: Antiproliferative activity against HUVEC at 2 to 5 uM; format: cell-based; settings: human
MDA-MB-231 [20] = test: Induction of apoptosis in human MDA-MB-231 cells at 2 to 10 uM incubated for 24 hrs; format: cell-based; settings: mda-mb-231, 24 h
MDA-MB-231 [21] = test: Inhibition of cell growth in human MDA-MB-231 cells at 2 to 10 uM incubated for 24 hrs; format: cell-based; settings: mda-mb-231, 24 h

COc1ccccc1-c1ccc(C(=O)NCCc2ccccc2F)nc1
10: Ratio IC50 [3]
100%: Activity (HUVEC [8])
active: HIF-1α accumulation inhibition (qualitative) (HCCLM3) | inhibition (MDA-MB-231 [5]) Dose-dependent effect | inhibition (SK-OV-3) Dose-dependent effect | inhibition (HeLa) Dose-dependent effect | Activity (HUVEC [6]) Dose-dependent effect | Activity (HUVEC [7]) | Activity (Danio rerio) | inhibition (MDA-MB-231 [9]) Dose-dependent effect | inhibition (MDA-MB-231 [10]) Dose-dependent effect | Activity (MDA-MB-231 [11]) Dose-dependent effect | inhibition (MDA-MB-231 [12]) Dose-dependent effect | inhibition (MDA-MB-231 [13]) Dose-dependent effect | inhibition (MDA-MB-231 [14]) Dose-dependent effect | Activity (MDA-MB-231 [15]) Dose-dependent effect | Activity (MDA-MB-231 [16]) Dose-dependent effect | Activity [18]
> 50 µM: CC50 at 48 h [4]
Non-Toxic: Activity [17] | Activity (HUVEC [19]) | Activity (MDA-MB-231 [20]) | growth inhibition (GI) (MDA-MB-231 [21])
91.4 to 97.7%: inhibition [1]
170: Ratio IC50 [2]
